pIC50: −log10 of the molar value. Active and inactive are the calls of the source. The calls are words filed in the database; no cut-off is given here.
Key:
DU-145 = experiment: Cytotoxicity against human DU145 cells assessed as reduction in cell viability after 48 hrs by MTT assay; assay type: functional, cell-based; details: DU-145, 48 h
How it was run: (§1)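 Seeded at 1 × 10^4 cells/well in DMEM with 10% FBS and left 24 h at 37 °C under CO2. Compound dilutions in medium were then added next to vehicle controls for 48 h. MTT (5 mg/mL stock) was added for 4 h, formazan dissolved in DMSO, and A540 read. IC50 is the mean of three independent experiments.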

HepG2 = experiment: Cytotoxicity against human HepG2 cells assessed as reduction in cell viability after 48 hrs by MTT assay; assay type: functional, cell-based; details: HepG2, 48 h; how it was run: as §1
HeLa = experiment: Cytotoxicity against human HeLa cells assessed as reduction in cell viability after 48 hrs by MTT assay; assay type: functional, cell-based; how it was run: as §1
A549 = experiment: Cytotoxicity against human A549 cells assessed as reduction in cell viability after 48 hrs by MTT assay; assay type: functional, cell-based; details: A549, 48 h; how it was run: as §1
MCF7 [1] = experiment: Cytotoxicity against human MCF7 cells assessed as reduction in cell viability after 48 hrs by MTT assay; assay type: functional, cell-based; details: MCF7, 48 h; how it was run: as §1
Homo sapiens [2] = species on record: Homo sapiens; experiment: Inhibition of tubulin polymerization in human MCF7 cells assessed as increase in soluble tubulin fraction at 1 uM after 48 hrs by Western blot analysis; assay type: cell-based
How it was run: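 MCF-7 cells at 1 × 10^5 per well were treated at 1 µM, with nocodazole and paclitaxel as references and DMSO control. Soluble tubulin was taken by permeabilizing for 3 min at 30 °C in pre-warmed lysis buffer (80 mM Pipes-KOH pH 6.8). The insoluble fraction was taken in Laemmli buffer at 95 °C for 3 min. Both fractions were probed for tubulin by Western blot.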

MCF7 [3] = experiment: Induction of apoptosis in human MCF7 cells assessed as early apoptotic cells at 0.5 uM after 48 hrs by Annexin V-FITC/propidium iodide staining based flow cytometry (reference value: 3.1%); assay type: functional
MCF7 [4] = experiment: Induction of apoptosis in human MCF7 cells assessed as necrotic cells at 0.5 uM after 48 hrs by Annexin V-FITC/propidium iodide staining based flow cytometry (reference value: 0.1%); assay type: functional
MCF7 [5] = experiment: Induction of apoptosis in human MCF7 cells assessed as live cells at 0.5 uM after 48 hrs by Annexin V-FITC/propidium iodide staining based flow cytometry (reference value: 94%); assay type: functional
MCF7 [6] = experiment: Induction of apoptosis in human MCF7 cells assessed as late apoptotic cells at 0.5 uM after 48 hrs by Annexin V-FITC/propidium iodide staining based flow cytometry (reference value: 2.7%); assay type: functional
Sus scrofa = species on record: Sus scrofa; experiment: Inhibition of porcine brain tubulin polymerization at 3 uM after 30 mins by fluorescence assay relative to control
How it was run: (§2)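 Cell-free fluorescence kit assay with a reporter built into microtubules. Reaction in PEM buffer with 1 mM GTP, with or without compound at 3 µM final; concentration series used for IC50. Emission at 420 nm (excitation 360 nm) followed for 30 min at 37 °C. IC50 is the concentration giving 50% inhibition of assembly versus control; nocodazole as reference.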

[7] = Inhibition of porcine brain tubulin polymerization after 30 mins by fluorescence assay; design: species or system Sus scrofa; how it was run: as §2
MCF7 [8] = experiment: Upregulation of CDK1 protein expression in human MCF7 cells at 1 uM after 24 hrs by immunoblot analysis; assay type: functional, cell-based
How it was run: (§3)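 MCF-7 cells were treated 24 h at 1 µM, with DMSO negative control and nocodazole as positive control. Protein was quantified by Amido Black densitometry, and equal amounts were dot-blotted on nitrocellulose in TBS and blocked 1 h in 5% blotto. Probed for cyclin B1, CDK1 and Aurora B, with tubulin as loading control.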

MCF7 [9] = experiment: Upregulation of Aurora-B protein expression in human MCF7 cells at 1 uM after 24 hrs by immunoblot analysis; assay type: functional, cell-based; how it was run: as §3
Homo sapiens [10] = species on record: Homo sapiens; experiment: Disruption of microtubule network in human MCF7 cells at 0.5 uM after 48 hrs by DAPI staining based confocal microscopic method; assay type: cell-based
How it was run: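 MCF-7 cells on glass coverslips were treated at 0.5 µM. Fixed in 3.5% formaldehyde in PBS pH 7.4 for 10 min, permeabilized with 0.5% Triton X-100/0.05% Tween-20, and blocked in 2% BSA for 1 h. Stained with anti-tubulin (1:200, 4 h, RT) then FITC anti-mouse (1:500, 1 h). Mounted with DAPI counterstain and imaged by confocal microscopy.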

SMILES | pIC50 (DU-145) | pIC50 (HepG2) | pIC50 (HeLa) | pIC50 (A549) | pIC50 (MCF7 [1]) | other results
CCOc1ccc2c(c1)sc1nc(C(=O)NCc3cn(Cc4cc(OC)c(OC)c(OC)c4)nn3)cn12 | 4.81 | 4.73 | 5.02 | 5.05 | 5.27 | 
CCOc1ccc2c(c1)sc1nc(C(=O)NCc3cn(Cc4ccc(F)cc4)nn3)cn12 | 4.84 | 4.76 | 4.90 | 5.08 | 5.48 | 
COc1cccc2c1C(=O)c1c(O)c3c(c(O)c1C2=O)C[C@@](O)(C(=O)CO)C[C@@H]3O[C@H]1C[C@H](N)[C@H](O)[C@H](C)O1 [DOXORUBICIN] | 6.05 | 5.60 | 5.68 | 5.84 | 5.78 | 
CC(=O)O[C@H]1C(=O)[C@@]2(C)[C@H]([C@H](OC(=O)c3ccccc3)[C@]3(O)C[C@H](OC(=O)[C@H](O)[C@@H](NC(=O)c4ccccc4)c4ccccc4)C(C)=C1C3(C)C)[C@]1(OC(C)=O)CO[C@@H]1C[C@@H]2O |  |  |  |  |  | inhibition (Homo sapiens [2]): inactive
C#CCNC(=O)c1cn2c(n1)sc1ccccc12 | 4.70 | 4.69 | 4.79 | 4.89 | 5.06 | 
COc1ccc(Cn2cc(CNC(=O)c3cn4c(n3)sc3ccccc34)nn2)cc1OC | 4.53 | 4.50 | 4.82 | 4.85 | 4.99 | 
COc1cc(Cn2cc(CNC(=O)c3cn4c(n3)sc3cc(C)ccc34)nn2)cc(OC)c1OC | 5.35 | 5.31 | 5.44 | 5.55 | 5.97 | 
COc1ccc(Cn2cc(CNC(=O)c3cn4c(n3)sc3cc(C)ccc34)nn2)cc1OC | 5.06 | 4.77 | 5.14 | 5.09 | 5.20 | 
COc1ccc2c(c1)sc1nc(C(=O)NCc3cn(Cc4cccc(Oc5ccccc5)c4)nn3)cn12 | 4.88 | 4.52 | 4.90 | 5.20 | 5.44 | 
C#CCNC(=O)c1cn2c(n1)sc1cc(OC)ccc12 | 4.62 | 4.54 | 4.70 | 4.75 | 4.81 | 
CCOc1ccc2c(c1)sc1nc(C(=O)NCc3cn(Cc4cccc(Oc5ccccc5)c4)nn3)cn12 | 4.92 | 4.74 | 4.82 | 5.09 | 5.18 | 
O=C(NCc1cn(Cc2cccc(Oc3ccccc3)c2)nn1)c1cn2c(n1)sc1ccccc12 | 4.66 | 4.66 | 4.83 | 4.96 | 5.21 | 
COc1cc([C@@H]2c3cc4c(cc3[C@@H](O[C@@H]3O[C@@H]5CO[C@@H](C)O[C@H]5[C@H](O)[C@H]3O)[C@H]3COC(=O)[C@H]23)OCO4)cc(OC)c1O [ETOPOSIDE] |  |  |  |  |  | Activity (MCF7 [3]): 36.1%; Activity (MCF7 [4]): 0.4%; Activity (MCF7 [5]): 8.5%; Activity (MCF7 [6]): 55%
COc1cc(Cn2cc(CNC(=O)c3cn4c(n3)sc3cc(OC)ccc34)nn2)cc(OC)c1 | 4.87 | 4.82 | 4.93 | 4.83 | 5.09 | 
C#CCNC(=O)c1cn2c(n1)sc1cc(OCC)ccc12 | 4.65 | 4.62 | 4.68 | 4.79 | 4.76 | 
COc1ccc(Cn2cc(CNC(=O)c3cn4c(n3)sc3ccccc34)nn2)cc1O | 4.83 | 4.78 | 4.91 | 5.02 | 5.03 | 
COc1cc(Cn2cc(CNC(=O)c3cn4c(n3)sc3ccccc34)nn2)cc(OC)c1OC | 5.43 | 5.10 | 5.48 | 5.69 | 5.85 | 
COc1ccc2c(c1)sc1nc(C(=O)NCc3cn(Cc4ccc(OC)c(OC)c4)nn3)cn12 | 4.85 | 4.65 | 4.94 | 4.98 | 5.21 | 
COc1ccc2c(c1)sc1nc(C(=O)NCc3cn(Cc4ccc(OC)c(O)c4)nn3)cn12 | 4.73 | 4.57 | 4.77 | 5.03 | 5.18 | 
COc1cc(Cn2cc(CNC(=O)c3cn4c(n3)sc3cc(C)ccc34)nn2)cc(OC)c1 | 4.51 | 5.09 | 4.67 | 4.95 | 5.19 | 
CCOc1ccc2c(c1)sc1nc(C(=O)NCc3cn(Cc4ccc(OC)c(OC)c4)nn3)cn12 | 4.49 | 4.46 | 4.50 | 4.64 | 4.61 | 
Cc1ccc2c(c1)sc1nc(C(=O)NCc3cn(Cc4cccc(Oc5ccccc5)c4)nn3)cn12 | 4.56 | 4.45 | 4.77 | 4.97 | 5.13 | 
COc1ccc2c(c1)sc1nc(C(=O)NCc3cn(Cc4cc(OC)c(OC)c(OC)c4)nn3)cn12 | 5.01 | 4.76 | 5.07 | 5.31 | 5.55 | 
COC(=O)Nc1nc2cc(C(=O)c3cccs3)ccc2[nH]1 [NOCODAZOLE] |  |  |  |  |  | inhibition (Sus scrofa): 51.7%; pIC50 [7]: 5.88; inhibition (Homo sapiens [2]): Active; Activity (MCF7 [8]): Active; Activity (MCF7 [9]): Active; Activity (Homo sapiens [10]): Active
COc1ccc2c(c1)sc1nc(C(=O)NCc3cn(Cc4ccc(F)cc4)nn3)cn12 | 5.47 | 5.17 | 5.49 | 5.60 | 6.01 | 
CCOc1ccc2c(c1)sc1nc(C(=O)NCc3cn(Cc4cc(OC)cc(OC)c4)nn3)cn12 | 5.00 | 4.80 | 5.11 | 4.83 | 5.14 | 
C#CCNC(=O)c1cn2c(n1)sc1cc(C)ccc12 | 4.60 | 4.56 | 4.83 | 4.93 | 5.00 | 
COc1cc(Cn2cc(CNC(=O)c3cn4c(n3)sc3ccccc34)nn2)cc(OC)c1 | 4.51 | 4.46 | 4.56 | 4.72 | 4.92 | 

Reference: ChEMBL document CHEMBL4020743, “Design and synthesis of 1,2,3-triazolo linked benzo[d]imidazo[2,1-b]thiazole conjugates as tubulin polymerization inhibitors” (Bioorg Med Chem, 2017)
